Measurements: ChEMBL document CHEMBL4715832, “Isoquinoline-based biaryls as a robust scaffold for microtubule inhibitors” (Eur J Med Chem, 2020)
Activity calls are given as the source filed them. The calls are words filed in the database; no cut-off is given here.

Columns and labels:
[1] = tested on: HeLa; assay: Antiproliferative activity against human HeLa cells assessed as reduction in cell growth after 48 hrs by resazurin dye based fluorescence assay; assay type: functional
How it was run: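 HeLa cells grown in DMEM with 10% FCS and penicillin/streptomycin, 37 °C, 5% CO2. Seeded 5,000 cells/well, treated 24 h later with DMSO 1% final, then incubated 48 h. Resazurin reduction to resorufin measured over 3 h at 37 °C by fluorescence (ex 544/em 590 nm). Normalised to cosolvent control (100%) and cell-free wells (0%). Means of at least three independent experiments.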

[2] = tested on: HeLa; assay: Induction of microtubule network depolymerization in human HeLa cells after 24 hrs by immunofluorescence staining based confocal microscopic analysis; assay type: cell-based
How it was run: (§1)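 HeLa cells seeded on glass coverslips (50,000 cells/well), allowed to adhere 18 h, then treated 24 h. Fixed with 0.5% glutaraldehyde, quenched with 0.1% NaBH4, blocked with PBS + 10% FCS. Stained with rabbit anti-alpha-tubulin (1:400, 1 h), then Alexa Fluor 488 anti-rabbit secondary, with DAPI nuclear counterstain. Imaged by confocal microscopy, including z-stack projections.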

[3] = tested on: HL-60; assay: Antiproliferative activity against human HL-60 cells assessed as reduction in cell growth after 24 hrs by MTT assay; assay type: functional, cell-based; conditions: HL-60, 24 h
How it was run: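 HL-60 cells grown in RPMI 1640 with 10% FCS, no antibiotics, 37 °C, 5% CO2. Seeded 9,000 cells/well, treated 24 h later with DMSO cosolvent at 1% final. After 24 h, MTT 0.5 mg/mL for 2 h, absorbance read. Normalised to cosolvent control (100%) and Triton X-100-treated cells (0%). Means of at least three independent experiments.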

[4] = tested on: HeLa; assay: Induction of microtubule network depolymerization in human HeLa cells at 15 uM after 24 hrs by immunofluorescence staining based confocal microscopic analysis; assay type: cell-based; how it was run: as §1
[5] = Solubility of compound; assay type: physicochemical
[6] = species: Homo sapiens; assay: Inhibition of porcine tubulin polymerization at 16 uM preincubated for 10 mins followed by GTP addition by turbidimetric method
How it was run: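 Purified porcine brain tubulin (99% purity) pre-incubated 10 min at 37 °C with compound at 16 µM in buffer containing 3% DMSO and 10% glycerol. Polymerisation started at time zero by adding GTP to 1 mM. Absorbance at 340 nm followed over time at 37 °C as the turbidity read-out.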

For `COc1ccc([C@H](O)c2nccc3c(OC)c(OC)c(OC)cc23)cc1`, which EC50 [1] is on record?
The EC50 was greater than 100 µM.

What does the source list for `COc1ccc2cc[n+](C)c(-c3cc(OC)c(OC)c(OC)c3)c2c1`?
EC50 [1]: > 30 µM; Activity [2]: inactive

For `COc1ccc(C(=O)c2nccc3c(OC)c(OC)c(OC)cc23)cc1`, which EC50 [1] is on record?
The EC50 was greater than 80 µM.

With `COc1cc(-c2nccc3c(OC)c(OC)c(OC)cc23)ccc1OP(=O)(O)O` as the molecule, how does the EC50 [1] read?
Its EC50 is greater than 100 µM.

What about the EC50 [3] of the same molecule?
The EC50 was greater than 100 µM.

Which EC50 [1] does the source give for `COc1cc(-c2nccc3c(OC)c(OC)c(OC)cc23)ccc1O` here?
The EC50 was 50 µM.

For `COc1cc(-c2nccc3cc4c(cc23)OCO4)cc(OC)c1OC`, which Activity [4] is on record?
The Activity was “inactive”.

What about the EC50 [1] of the same molecule?
Its EC50 is greater than 20 µM.

What about the Activity [2] of the same molecule?
The Activity was “inactive”.

What about the solubility [5] of the same molecule?
The solubility was “Insoluble”.

With `COc1cc2c(c(OC)c1OC)-c1ccc(OC)c(=O)cc1[C@@H](NC(C)=O)CC2` as the molecule, how does the inhibition [6] read?
Its inhibition is “Active”.
